Measured values collected from several papers.
Compare with care: the assays were run in different laboratories.
PIK3CA I800L: Phosphatidylinositol 4,5-bisphosphate 3-kinase catalytic subunit alpha isoform (PIK3CA, Homo sapiens, UniProt P42336, I800L)
PIK3CA: Phosphatidylinositol 4,5-bisphosphate 3-kinase catalytic subunit alpha isoform (PIK3CA, Homo sapiens, UniProt P42336)
PIK3CA M1043I: Phosphatidylinositol 4,5-bisphosphate 3-kinase catalytic subunit alpha isoform (PIK3CA, Homo sapiens, UniProt P42336, M1043I)

SMILES	target	test	setting	endpoint	result
C=CC(=O)N1CCC[C@@H](n2nc(-c3ccc(Oc4ccccc4)cc3)c3c(N)ncnc32)C1	PIK3CA I800L	enzyme activity, inhibitor	1 µM	inhibition	8%
C#Cc1cc(-c2cc(Nc3nc(N[C@@H](C)c4ccc(F)cn4)ncc3Cl)n[nH]2)ccc1C=O	PIK3CA	enzyme activity, inhibitor	0.2 µM	inhibition	7.89%
Cc1ccc(NC(=O)c2ccnc(C(F)(F)F)c2)cc1-c1cc(OCCO)nc(N2CCOCC2)c1	Phosphatidylinositol 4,5-bisphosphate 3-kinase catalytic subunit alpha isoform (PIK3CA, Homo sapiens, UniProt P42336, H1047L)	binding	1 µM	remaining binding	98%
C=CC(=O)N1CCC([C@@H]2CCNc3c(C(N)=O)c(-c4ccc(Oc5ccccc5)cc4)nn32)CC1	PIK3CA	enzyme activity, inhibitor	1 µM	inhibition	0%
CN1CCN(C(=O)c2ccc(NC(=O)Nc3ccc(N(C)c4ccnc(Nc5ccc(CS(C)(=O)=O)cc5)n4)cc3)cc2)CC1	PIK3CA M1043I	binding	1 µM	remaining binding	100%
C1=C/COCc2cc(ccc2OCCN2CCCC2)Nc2nccc(n2)-c2cccc(c2)COC/1	PIK3CA I800L	binding	0.1 µM	remaining binding	60%
C[C@H]1CC[C@H](n2c3cnccc3c3cnc(Nc4ccc5c(n4)CCN(C(=O)CO)C5)nc32)CC1	Phosphatidylinositol 4,5-bisphosphate 3-kinase catalytic subunit alpha isoform (PIK3CA, Homo sapiens, UniProt P42336, E545K)	cell-free assay	1 µM	remaining signal	100%
CCCCC(=O)Nc1ccc(-c2ccc3ncn(CCC)c(=O)c3c2)cn1	PIK3CA M1043I	binding, competition with immobilised ligand	0.5 µM	remaining binding	91%
CC#CC(=O)N1CCC[C@H]1c1nc(-c2ccc(C(=O)Nc3ccccn3)cc2)c2c(N)nccn12	Phosphatidylinositol 4,5-bisphosphate 3-kinase catalytic subunit alpha isoform (PIK3CA, Homo sapiens, UniProt P42336, C420R)	enzyme activity, inhibitor	1 µM	inhibition	17%
